In ChEMBL document CHEMBL1142621, “Galloylglucosides from berries of Pimenta dioica” (J Nat Prod, 2000):

Experiments:
Format in all cases: functional
[1] = DPPH radical scavenging activity at 5 uM after 30 mins by spectrophotometric assay
Summary of the method: (§1)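 Compounds added to ethanolic DPPH radical solution (100 µM final). Mixtures were vortexed, then kept 30 min at 25 °C in a water bath in the dark. Remaining DPPH was read by absorbance at 517 nm. Scavenging = (A without compound − A with compound)/A without compound × 100. Means with SD from three independent experiments; column differences tested at p < 0.05.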

[2] = DPPH radical scavenging activity at 2.5 uM after 30 mins by spectrophotometric assay; summary of the method: as §1
[3] = DPPH radical scavenging activity at 40 uM after 30 mins by spectrophotometric assay; summary of the method: as §1
[4] = DPPH radical scavenging activity at 20 uM after 30 mins by spectrophotometric assay; summary of the method: as §1
[5] = DPPH radical scavenging activity at 10 uM after 30 mins by spectrophotometric assay; summary of the method: as §1
[6] = DPPH radical scavenging activity at 80 uM after 30 mins by spectrophotometric assay; summary of the method: as §1

In the case of `CC1=CC[C@@H](C(C)(C)O[C@@H]2O[C@H](COC(=O)c3cc(O)c(O)c(O)c3)[C@@H](O)[C@H](O)[C@H]2O)CC1`, the Activity [1] is reported as 26.2%, the Activity [2] is reported as 14.8% and the Activity [3] is reported as 95.4%. The Activity [4] was 88.9%, the Activity [5] was 48.4% and the Activity [6] was 95.4%.

Work on `C=CCc1cc(OC)c(O)c(O[C@@H]2O[C@H](COC(=O)c3cc(O)c(O)c(O)c3)[C@@H](O)[C@H](O)[C@H]2O)c1` yielded an Activity [1] of 26.8%, an Activity [2] of 12.2% and an Activity [3] of 95.7%. The Activity [4] was 91.2%, the Activity [5] was 53.6% and the Activity [6] was 95.8%.

Compound `C=CCc1ccc(O[C@@H]2O[C@H](COC(=O)c3cc(O)c(O)c(O)c3)[C@@H](O)[C@H](O)[C@H]2O)c(OC)c1` has an Activity [1] of 31.7%, an Activity [2] of 15% and an Activity [3] of 95.2%. For the same compound, the Activity [4] was 95.2%, the Activity [5] was 60.9% and the Activity [6] was 95.7%.

For `COc1cc(CC(CO)O[C@@H]2O[C@H](COC(=O)c3cc(O)c(O)c(O)c3)[C@@H](O)[C@H](O)[C@H]2O)ccc1O` (mixture of isomers), the Activity [1] was 33.1%, the Activity [2] was 17.7% and the Activity [3] was 95.3%. For the same compound, the Activity [4] was 92.4%, the Activity [5] was 56.9% and the Activity [6] was 95.6%.

Work on `CC1=CC[C@H](C(C)(C)O[C@@H]2O[C@H](COC(=O)c3cc(O)c(O)c(O)c3)[C@@H](O)[C@H](O)[C@H]2O)CC1` yielded an Activity [1] of 24.5%, an Activity [2] of 12.9% and an Activity [3] of 95.3%. It also gave an Activity [4] of 90.1%, an Activity [5] of 46.2% and an Activity [6] of 95.3%.

Work on `Cc1cc(C(C)(C)C)c(O)c(C(C)(C)C)c1` yielded an Activity [1] of 11.8%, an Activity [2] of 6.3% and an Activity [3] of 47.5%. It also gave an Activity [4] of 28.6%, an Activity [5] of 16.7% and an Activity [6] of 68%.

Compound `Cc1c(C)c2c(c(C)c1O)CC[C@@](C)(CCC[C@H](C)CCC[C@H](C)CCCC(C)C)O2` has an Activity [1] of 14%, an Activity [2] of 8.3% and an Activity [3] of 95.7%. The Activity [4] was 48.8%, the Activity [5] was 23.4% and the Activity [6] was 95.8%.

Work on `O=C(O)c1cc(O)c(O)c(O)c1` yielded an Activity [1] of 34.9%, an Activity [2] of 19% and an Activity [3] of 94.8%. It also gave an Activity [4] of 86.8%, an Activity [5] of 61.6% and an Activity [6] of 95.7%.
